ChEMBL document CHEMBL1157000, “Aminofurazans as potent inhibitors of AKT kinase” (Bioorg Med Chem Lett, 2009)

How the values were obtained:
[1] = biological target: RAC-alpha serine/threonine-protein kinase (Homo sapiens, UniProt P31749); test: Inhibition of AKT
HFF = test: Antiproliferative activity against human HFF cells; assay type: functional, cell-based
Summary of the method: (§1)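 Cell proliferation inhibition in tumour lines (BT474, LNCaP) and non-tumour HFF cells; values are the mean of at least two experiments.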

LNCaP = test: Antiproliferative activity against human LNCAP cells; assay type: functional, cell-based; summary of the method: as §1
BT-474 = test: Antiproliferative activity against human BT474 cells; assay type: functional, cell-based; summary of the method: as §1
[2] = biological target: RAC-gamma serine/threonine-protein kinase (Homo sapiens, UniProt Q9Y243); test: Inhibition of AKT3
Chain of RAC-gamma serine/threonine-protein kinase (Q9Y243 whole entry): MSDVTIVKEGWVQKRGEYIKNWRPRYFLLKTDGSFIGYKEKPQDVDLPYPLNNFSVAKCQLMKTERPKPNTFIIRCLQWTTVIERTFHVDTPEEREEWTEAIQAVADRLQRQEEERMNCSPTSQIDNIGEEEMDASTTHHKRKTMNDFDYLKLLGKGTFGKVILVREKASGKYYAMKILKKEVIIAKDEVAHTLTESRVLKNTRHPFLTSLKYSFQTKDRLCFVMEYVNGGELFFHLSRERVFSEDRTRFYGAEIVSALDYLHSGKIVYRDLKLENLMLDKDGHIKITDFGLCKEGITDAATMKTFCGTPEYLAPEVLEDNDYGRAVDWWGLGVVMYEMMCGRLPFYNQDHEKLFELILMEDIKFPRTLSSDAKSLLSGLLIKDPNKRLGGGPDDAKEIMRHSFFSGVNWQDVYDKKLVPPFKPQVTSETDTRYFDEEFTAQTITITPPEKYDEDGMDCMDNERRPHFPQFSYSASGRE

Mus musculus = test: Inhibition of GSK3B phosphorylation in human BT474 cells xenografted in ip dosed mouse; assay type: functional, organism-based; details: BT-474
Summary of the method: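 Mice bearing BT474 xenografts were dosed ip at […], 12.5 or 25 mg/kg, with a vehicle control group. GSK3b phosphorylation in the tumours was the read-out.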

Chain of RAC-alpha serine/threonine-protein kinase (P31749 whole entry): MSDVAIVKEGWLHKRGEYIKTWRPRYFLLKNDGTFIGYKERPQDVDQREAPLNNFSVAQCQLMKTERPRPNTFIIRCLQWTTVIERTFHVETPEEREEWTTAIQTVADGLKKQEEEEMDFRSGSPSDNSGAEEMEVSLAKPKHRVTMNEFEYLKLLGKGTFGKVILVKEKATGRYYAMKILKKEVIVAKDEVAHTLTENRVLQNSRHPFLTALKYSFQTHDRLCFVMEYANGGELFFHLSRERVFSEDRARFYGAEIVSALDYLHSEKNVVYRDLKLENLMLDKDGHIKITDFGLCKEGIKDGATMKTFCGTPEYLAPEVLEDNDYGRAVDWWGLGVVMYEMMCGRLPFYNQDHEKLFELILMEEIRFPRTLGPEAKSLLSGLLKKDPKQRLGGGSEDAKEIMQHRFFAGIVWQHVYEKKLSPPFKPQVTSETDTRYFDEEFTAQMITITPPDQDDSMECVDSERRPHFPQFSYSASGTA

Row | Structure (SMILES) | IC50 [1] | Ki [1] | IC50 (LNCaP) | IC50 (BT-474) | IC50 [2] | IC50 (HFF) | inhibition (Mus musculus)
1 | CCn1c(-c2nonc2N)nc2c(C#CC(C)(C)O)nc(O[C@@H](CCN)c3ccccc3)cc21 | 2 nM | 0.2 nM | 5 nM | 1 nM |  | 11000 nM | 
2 | CCn1c(-c2nonc2N)nc2c(C#CC(C)(C)O)nc(OC[C@H](C)N)cc21 | 13 nM |  | 560 nM | 4860 nM |  | 28000 nM | 
3 | CCn1c(-c2nonc2N)nc2c(C#CC(C)(C)O)nc(CCN)cc21 | 4 nM |  | 2020 nM | 1090 nM |  | 24000 nM | 
4 | CCn1c(-c2nonc2N)nc2c(C#CC(C)(C)O)nc(OCCNC)cc21 | 12 nM |  | 896 nM | 3190 nM |  | 17000 nM | 
5 | CCn1c(-c2nonc2N)nc2c(C#CC(C)(C)O)nc(CN(C)C)cc21 | 2 nM |  | 114 nM | 357 nM |  | 30000 nM | 
6 | CCn1c(-c2nonc2N)nc2c(C#CC(C)(C)O)nc(CN3CCCC3)cc21 [GSK-1000163A] | 6 nM |  | 313 nM | 1250 nM | 22 nM | 30000 nM | 
7 | CCn1c(-c2nonc2N)nc2c(C#CC(C)(C)O)nc(OCCN)cc21 | 5 nM | 6 nM | 497 nM | 1080 nM | 43 nM | 5000 nM | 
8 | CCn1c(-c2nonc2N)nc2c(C#CC(C)(C)O)nc(OCCCCN)cc21 | 63 nM |  | 6160 nM | 20000 nM |  | 30000 nM | 
9 | CCn1c(-c2nonc2N)nc2c(C#CC(C)(C)O)nc(CCCN)cc21 | 3 nM |  | 4720 nM | 3520 nM | 30 nM | 23000 nM | 
10 | CCn1c(-c2nonc2N)nc2c(C#CC(C)(C)O)nc(CNC)cc21 | 3 nM |  | 201 nM | 439 nM |  | 5900 nM | 
11 | CCn1c(-c2nonc2N)nc2c(C#CC(C)(C)O)nc(CN)cc21 | 6 nM |  | 296 nM | 806 nM |  | 24000 nM | 
12 | CCn1c(-c2nonc2N)nc2c(C#CC(C)(C)O)nc(OCCCN)cc21 | 16 nM | 115 nM | 3180 nM | 7120 nM |  | 30000 nM | 
13 | CCn1c(-c2nonc2N)nc2c(C#CC(C)(C)O)ncc(OC[C@H]3CCCNC3)c21 [GSK-690693] |  |  | 21 nM | 69 nM |  | > 23000 nM | 
14 | CCn1c(-c2nonc2N)nc2c(C#CC(C)(C)O)nc(OC[C@@H](C)N)cc21 | 8 nM |  | 220 nM | 860 nM |  | 17000 nM | 

Continued, in another order:

Row | IC50 [1] | Ki [1] | IC50 (LNCaP) | IC50 (BT-474) | IC50 [2] | Structure (SMILES) | IC50 (HFF) | inhibition (Mus musculus)
15 | 0.6 nM | 0.2 nM | 20 nM | 742 nM | 3 nM | CCn1c(-c2nonc2N)nc2c(C#CC(C)(C)O)nc(OC[C@H](N)Cc3ccccc3)cc21 | 8000 nM | 
16 | 4 nM | 1.9 nM | 85 nM | 224 nM | 65 nM | CCn1c(-c2nonc2N)nc2c(C#CC(C)(C)O)nc(O[C@H](CCN)c3ccccc3)cc21 | 29000 nM | 
17 | 1 nM | 0.4 nM | 27 nM | 35 nM | 1 nM | CCn1c(-c2nonc2N)nc2c(C#CC(C)(C)O)nc(O[C@@H](CN)c3ccccc3)cc21 | 519 nM | Dose-dependent effect
18 | 3 nM |  | 124 nM | 2100 nM | 17 nM | CCn1c(-c2nonc2N)nc2c(C#CC(C)(C)O)nc(OC[C@H](N)c3ccccc3)cc21 [GSK-943949A] | 5000 nM | 
19 | 3 nM |  | 101 nM | 1500 nM |  | CCn1c(-c2nonc2N)nc2c(C#CC(C)(C)O)nc(OC[C@@H](N)Cc3ccccc3)cc21 | 7000 nM | 
20 | 5 nM |  | 176 nM | 3440 nM | 49 nM | CCn1c(-c2nonc2N)nc2c(C#CC(C)(C)O)nc(OC[C@@H](N)c3ccccc3)cc21 [GSK-938890A] | 20000 nM | 
21 | 3 nM | 3 nM | 68 nM | 124 nM |  | CCn1c(-c2nonc2N)nc2c(C#CC(C)(C)O)nc(O[C@H](CN)c3ccccc3)cc21 | 20000 nM | 
